Data: ChEMBL document CHEMBL4118152, “Discovery of Potent and Selective Periphery-Restricted Quinazoline Inhibitors of the Cyclic Nucleotide Phosphodiesterase PDE1” (J Med Chem, 2018)

Tests used:
Homo sapiens [1] = organism: Homo sapiens; test: Inhibition of human delta 2 opioid receptor at 10 uM relative to control
Mus musculus = organism: Mus musculus; test: Inhibition of mouse brain rolipram binding site assessed as [3H]rolipram uptake at 10 uM after 60 mins by scintillation counting analysis relative to control
Rattus norvegicus [2] = organism: Rattus norvegicus; test: Displacement of [3H]CGP 39653 from rat brain Glutamate receptor ionotropic, NMDA at 10 uM after 60 mins by scintillation counting analysis relative to control
[3] = biological target: Somatostatin receptor type 4 (Homo sapiens) (UniProt P31391); test: Inhibition of human Somatostatin 4 receptor at 10 uM relative to control
Somatostatin receptor type 4 (Homo sapiens), sequence (P31391 whole entry): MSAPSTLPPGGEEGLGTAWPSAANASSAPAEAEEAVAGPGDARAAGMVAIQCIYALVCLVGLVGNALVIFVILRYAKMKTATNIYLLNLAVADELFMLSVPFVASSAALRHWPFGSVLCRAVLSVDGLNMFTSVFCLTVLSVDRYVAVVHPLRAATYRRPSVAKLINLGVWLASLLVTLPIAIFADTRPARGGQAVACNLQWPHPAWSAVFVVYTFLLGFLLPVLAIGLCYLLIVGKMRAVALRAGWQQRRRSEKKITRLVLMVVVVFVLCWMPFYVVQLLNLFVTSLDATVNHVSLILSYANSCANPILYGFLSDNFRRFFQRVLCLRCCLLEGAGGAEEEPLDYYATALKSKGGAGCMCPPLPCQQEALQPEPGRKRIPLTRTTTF

[4] = biological target: High affinity cAMP-specific and IBMX-insensitive 3',5'-cyclic phosphodiesterase 8B (Homo sapiens, UniProt O95263); test: Inhibition of full length recombinant human PDE8B using 3',5'-[3H]cAMP as substrate after 30 mins by scintillation proximity assay
High affinity cAMP-specific and IBMX-insensitive 3',5'-cyclic phosphodiesterase 8B, sequence (O95263 whole entry): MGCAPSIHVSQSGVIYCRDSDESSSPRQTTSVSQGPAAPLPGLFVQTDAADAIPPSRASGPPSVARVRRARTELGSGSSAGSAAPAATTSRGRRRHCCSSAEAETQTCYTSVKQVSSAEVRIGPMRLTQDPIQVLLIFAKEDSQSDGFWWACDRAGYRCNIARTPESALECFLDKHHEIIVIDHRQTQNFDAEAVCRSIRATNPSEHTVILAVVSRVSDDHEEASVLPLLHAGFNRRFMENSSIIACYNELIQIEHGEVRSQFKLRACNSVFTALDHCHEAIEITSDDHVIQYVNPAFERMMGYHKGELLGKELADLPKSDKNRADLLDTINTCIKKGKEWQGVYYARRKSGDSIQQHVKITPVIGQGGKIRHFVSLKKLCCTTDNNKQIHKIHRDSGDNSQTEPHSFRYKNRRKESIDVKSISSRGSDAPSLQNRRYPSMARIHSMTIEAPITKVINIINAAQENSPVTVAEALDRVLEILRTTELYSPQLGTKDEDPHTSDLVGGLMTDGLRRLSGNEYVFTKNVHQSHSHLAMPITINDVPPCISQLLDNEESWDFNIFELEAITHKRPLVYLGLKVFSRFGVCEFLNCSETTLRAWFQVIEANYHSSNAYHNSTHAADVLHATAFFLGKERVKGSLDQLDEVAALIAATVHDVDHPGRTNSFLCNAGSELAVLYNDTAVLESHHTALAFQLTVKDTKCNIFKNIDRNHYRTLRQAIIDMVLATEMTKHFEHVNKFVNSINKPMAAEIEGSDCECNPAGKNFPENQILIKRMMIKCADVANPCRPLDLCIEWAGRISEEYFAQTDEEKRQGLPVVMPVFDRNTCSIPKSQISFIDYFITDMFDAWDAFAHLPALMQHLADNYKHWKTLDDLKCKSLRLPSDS
Outline: (§1)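 Enzymes were human except PDE6A, which was bovine. Each was assayed with cAMP or cGMP substrate, as appropriate to the enzyme, at concentrations below 1/3 of Km. IC50 values are mean ± SEM from n = 3 or more.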

Homo sapiens [5] = organism: Homo sapiens; test: Selectivity ratio of IC50 for full length recombinant human PDE3A1 to IC50 for full length recombinant human PDE1A
Outline: (§2)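 IC50s were measured against recombinant PDEs, all human except PDE6A (bovine). Each enzyme was given its appropriate cAMP or cGMP substrate at below 1/3 of its Km. IC50s are the mean of n = 3 or more. The selectivity ratio is the IC50 for the other PDE divided by the IC50 for PDE1B1 or PDE1A.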

[6] = biological target: Histamine H1 receptor (Homo sapiens) (UniProt P35367); test: Inhibition of human histamine H1 receptor at 10 uM relative to control
Histamine H1 receptor (Homo sapiens), sequence (P35367 whole entry): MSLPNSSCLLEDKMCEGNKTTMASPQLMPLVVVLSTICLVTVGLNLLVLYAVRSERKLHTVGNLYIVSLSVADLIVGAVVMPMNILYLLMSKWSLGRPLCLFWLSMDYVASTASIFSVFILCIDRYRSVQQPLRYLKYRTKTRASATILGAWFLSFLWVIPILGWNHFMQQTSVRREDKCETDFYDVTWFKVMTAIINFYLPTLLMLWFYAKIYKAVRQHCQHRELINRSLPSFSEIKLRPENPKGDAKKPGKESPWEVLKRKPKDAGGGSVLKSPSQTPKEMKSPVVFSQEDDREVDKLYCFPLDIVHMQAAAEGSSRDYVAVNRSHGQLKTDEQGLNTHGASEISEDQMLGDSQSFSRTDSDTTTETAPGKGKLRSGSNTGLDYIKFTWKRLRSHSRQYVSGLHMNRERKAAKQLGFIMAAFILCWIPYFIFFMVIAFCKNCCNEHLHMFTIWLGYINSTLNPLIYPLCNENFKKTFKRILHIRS

[7] = Drug uptake in Wistar Hannover rat cerebrospinal fluid at 1 mg/kg, sc measured at 1 hr post dose by LC-MS/MS analysis; format: ADME, organism-based; settings: read-out: Drug uptake
Outline: (§3)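 Rats were dosed subcutaneously at 1 mg/kg. CSF, plasma and brain were sampled at 0.5, 1, 2 and 4 h post dose and analysed for drug concentration. Values are means at each time point.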

[8] = biological target: Substance-P receptor (Homo sapiens) (UniProt P25103); test: Inhibition of human NK1 receptor at 10 uM relative to control
Substance-P receptor (Homo sapiens), sequence (P25103 whole entry): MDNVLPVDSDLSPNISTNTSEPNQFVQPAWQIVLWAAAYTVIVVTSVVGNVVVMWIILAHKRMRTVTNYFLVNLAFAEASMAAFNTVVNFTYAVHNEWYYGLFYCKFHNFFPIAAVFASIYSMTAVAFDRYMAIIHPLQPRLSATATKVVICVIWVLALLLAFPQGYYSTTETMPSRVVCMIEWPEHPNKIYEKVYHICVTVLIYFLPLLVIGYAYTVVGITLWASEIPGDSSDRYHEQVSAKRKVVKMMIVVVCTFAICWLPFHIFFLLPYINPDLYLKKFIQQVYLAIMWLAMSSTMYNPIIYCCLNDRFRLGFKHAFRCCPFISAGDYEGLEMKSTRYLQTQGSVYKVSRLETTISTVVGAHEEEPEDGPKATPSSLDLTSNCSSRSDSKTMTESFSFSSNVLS

CYP2C19 = CYP2C19 (Homo sapiens, UniProt P33261); test: Inhibition of human CYP2C19 at 10 uM relative to control; format: ADME
[9] = Fraction unbound in Wistar Hannover rat plasma at 1 mg/kg, sc measured at 0.5 hrs post dose by LC-MS/MS analysis; format: ADME, organism-based; settings: in vivo
[10] = biological target: Cannabinoid receptor 1 (Homo sapiens) (UniProt P21554); test: Inhibition of human cannabinoid CB1 receptor at 10 uM relative to control
Homo sapiens [11] = organism: Homo sapiens; test: Inhibition of human GABA-B receptor at 10 uM relative to control
[12] = biological target: D(1A) dopamine receptor (Homo sapiens) (UniProt P21728); test: Inhibition of human dopamine D1 receptor at 10 uM relative to control
Homo sapiens [13] = organism: Homo sapiens; test: Selectivity ratio of IC50 for full length recombinant human PDE1A to IC50 for full length recombinant human PDE1B1; outline: as §2
Homo sapiens [14] = organism: Homo sapiens; test: Selectivity ratio of IC50 for full length recombinant human PDE9A1 to IC50 for full length recombinant human PDE1B1; outline: as §2
[15] = biological target: Melanocortin receptor 3 (Homo sapiens) (UniProt P41968); test: Inhibition of human Melanocortin 3 receptor at 10 uM relative to control
Melanocortin receptor 3 (Homo sapiens), sequence (P41968 whole entry): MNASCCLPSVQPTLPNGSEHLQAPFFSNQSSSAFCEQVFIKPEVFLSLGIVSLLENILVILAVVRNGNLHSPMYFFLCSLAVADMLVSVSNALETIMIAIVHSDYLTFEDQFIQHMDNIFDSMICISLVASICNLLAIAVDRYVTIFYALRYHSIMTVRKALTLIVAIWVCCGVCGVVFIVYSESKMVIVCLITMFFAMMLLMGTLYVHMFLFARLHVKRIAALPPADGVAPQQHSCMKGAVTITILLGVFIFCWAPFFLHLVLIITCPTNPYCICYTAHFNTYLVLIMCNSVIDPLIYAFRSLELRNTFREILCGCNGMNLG

[16] = biological target: Muscarinic acetylcholine receptor M3 (Homo sapiens) (UniProt P20309); test: Inhibition of human muscarinic M3 receptor at 10 uM relative to control
[17] = Selectivity ratio of IC50 for bovine retina PDE6A to IC50 for full length recombinant human PDE1A; outline: as §2
[18] = biological target: 5-hydroxytryptamine receptor 2C (Homo sapiens) (UniProt P28335); test: Inhibition of human 5-HT2C receptor at 10 uM relative to control
Homo sapiens [19] = organism: Homo sapiens; test: Inhibition of human phencyclidine receptor at 10 uM relative to control
[20] = biological target: Adenosine A2 receptor (Homo sapiens) (UniProt P29275+P29274); test: Inhibition of human adenosine A2 receptor at 10 uM relative to control; format: protein assay
Rattus norvegicus [21] = organism: Rattus norvegicus; test: Displacement of [3H]D888 from rat brain L-type calcium channel verapamil binding site at 10 uM after 30 mins by scintillation counting analysis relative to control
[22] = biological target: 5-hydroxytryptamine receptor 4 (Homo sapiens) (UniProt Q13639); test: Inhibition of human 5-HT4E receptor at 10 uM relative to control
5-hydroxytryptamine receptor 4 (Homo sapiens), sequence (Q13639 whole entry): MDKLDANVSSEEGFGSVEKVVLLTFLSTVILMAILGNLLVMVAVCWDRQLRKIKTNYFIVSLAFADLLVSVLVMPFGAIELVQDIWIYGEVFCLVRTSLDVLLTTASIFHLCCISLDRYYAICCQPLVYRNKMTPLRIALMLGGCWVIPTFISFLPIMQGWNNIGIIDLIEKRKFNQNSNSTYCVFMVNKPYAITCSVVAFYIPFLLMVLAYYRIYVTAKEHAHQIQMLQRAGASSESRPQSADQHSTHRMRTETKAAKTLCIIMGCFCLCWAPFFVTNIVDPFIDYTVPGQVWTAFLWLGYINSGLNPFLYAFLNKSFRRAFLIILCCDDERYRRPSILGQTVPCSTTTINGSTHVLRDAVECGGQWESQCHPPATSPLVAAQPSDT

[23] = biological target: Motilin receptor (Homo sapiens) (UniProt O43193); test: Inhibition of human Motilin receptor at 10 uM relative to control
Motilin receptor (Homo sapiens), sequence (O43193 whole entry): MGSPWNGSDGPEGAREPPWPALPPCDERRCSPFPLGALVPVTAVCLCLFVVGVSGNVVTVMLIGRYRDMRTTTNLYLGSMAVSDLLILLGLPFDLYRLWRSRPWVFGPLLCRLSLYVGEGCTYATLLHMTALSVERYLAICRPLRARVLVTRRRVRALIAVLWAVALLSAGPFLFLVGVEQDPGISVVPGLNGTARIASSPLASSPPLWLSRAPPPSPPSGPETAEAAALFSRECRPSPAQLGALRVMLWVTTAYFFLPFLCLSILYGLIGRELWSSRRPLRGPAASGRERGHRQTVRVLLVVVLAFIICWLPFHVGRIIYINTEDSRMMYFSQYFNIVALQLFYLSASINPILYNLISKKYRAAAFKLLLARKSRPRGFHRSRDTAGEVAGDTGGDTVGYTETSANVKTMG

Homo sapiens [24] = organism: Homo sapiens; test: Inhibition of human 5-HT2 receptor at 10 uM relative to control
[25] = Ratio of fraction unbound in Wistar Hannover rat brain to plasma at 1 mg/kg, sc measured at 2 hrs post dose by LC-MS/MS analysis; format: ADME, organism-based; settings: in vivo
[26] = biological target: Beta-2 adrenergic receptor (Homo sapiens) (UniProt P07550); test: Inhibition of human beta 2 adrenergic receptor at 10 uM relative to control
Beta-2 adrenergic receptor (Homo sapiens), sequence (P07550 whole entry, looked up): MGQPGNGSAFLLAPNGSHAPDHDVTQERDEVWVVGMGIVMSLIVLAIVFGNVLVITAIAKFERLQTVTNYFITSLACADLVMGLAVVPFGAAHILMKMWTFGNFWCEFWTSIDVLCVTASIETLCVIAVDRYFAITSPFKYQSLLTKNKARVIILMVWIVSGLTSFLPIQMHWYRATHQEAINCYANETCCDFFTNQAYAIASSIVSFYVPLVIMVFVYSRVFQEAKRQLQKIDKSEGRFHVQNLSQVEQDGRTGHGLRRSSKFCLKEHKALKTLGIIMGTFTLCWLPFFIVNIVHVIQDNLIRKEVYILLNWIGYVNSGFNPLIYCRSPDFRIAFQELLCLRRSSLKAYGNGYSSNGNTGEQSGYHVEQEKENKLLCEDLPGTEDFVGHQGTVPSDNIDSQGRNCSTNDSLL

[27] = Selectivity ratio of IC50 for bovine retina PDE6A to IC50 for full length recombinant human PDE1B1; outline: as §2
[28] = Drug uptake in Wistar Hannover rat cerebrospinal fluid at 1 mg/kg, sc measured at 4 hrs post dose by LC-MS/MS analysis; format: ADME, organism-based; settings: in vivo, BLD = below limit of detection; outline: as §3
[29] = Ratio of drug uptake in cerebrospinal fluid to fraction unbound in plasma in Wistar Hannover rat at 1 mg/kg, sc measured at 2 hrs post dose by LC-MS/MS analysis; format: ADME, organism-based, CSF/Plasma; settings: in vivo
[30] = biological target: Mitogen-activated protein kinase 14 (Homo sapiens) (UniProt Q16539); test: Inhibition of recombinant human p38 alpha using Ulight-CFFKNIVTPRTPPPSQGK-amide as substrate at 10 uM after 30 mins in presence of ATP by LANCE method relative to control
Mitogen-activated protein kinase 14 (Homo sapiens), sequence (Q16539 whole entry): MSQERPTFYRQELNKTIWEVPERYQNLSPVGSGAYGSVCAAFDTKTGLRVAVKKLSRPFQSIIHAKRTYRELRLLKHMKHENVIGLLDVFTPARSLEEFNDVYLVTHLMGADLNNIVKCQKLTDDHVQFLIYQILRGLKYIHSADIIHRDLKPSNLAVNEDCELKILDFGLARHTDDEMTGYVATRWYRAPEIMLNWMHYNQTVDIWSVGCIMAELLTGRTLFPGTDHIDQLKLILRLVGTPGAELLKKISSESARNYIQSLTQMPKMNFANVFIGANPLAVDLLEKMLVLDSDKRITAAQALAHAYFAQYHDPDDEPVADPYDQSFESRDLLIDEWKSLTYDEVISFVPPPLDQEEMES

[31] = biological target: cGMP-specific 3',5'-cyclic phosphodiesterase (Homo sapiens, UniProt O76074); test: Inhibition of full length recombinant human PDE5A1 using 3',5'-[3H]cGMP as substrate after 30 mins by scintillation proximity assay; outline: as §1
[32] = biological target: Gastrin/cholecystokinin type B receptor (Homo sapiens) (UniProt P32239); test: Inhibition of human cholecystokinin CCK2 receptor at 10 uM relative to control
[33] = biological target: Prostaglandin G/H synthase 1 (Homo sapiens) (UniProt P23219); test: Inhibition of recombinant human Cyclooxygenase 1 using arachidonic acid/ADHP as substrate at 10 uM after 3 mins by Fluorimetric method relative to control
[34] = Fraction unbound in Wistar Hannover rat plasma at 1 mg/kg, sc measured at 2 hrs post dose by LC-MS/MS analysis; format: ADME, organism-based; settings: in vivo
[35] = biological target: Muscarinic acetylcholine receptor M5 (Homo sapiens) (UniProt P08912); test: Inhibition of human muscarinic M5 receptor at 10 uM relative to control
Muscarinic acetylcholine receptor M5 (Homo sapiens), sequence (P08912 whole entry): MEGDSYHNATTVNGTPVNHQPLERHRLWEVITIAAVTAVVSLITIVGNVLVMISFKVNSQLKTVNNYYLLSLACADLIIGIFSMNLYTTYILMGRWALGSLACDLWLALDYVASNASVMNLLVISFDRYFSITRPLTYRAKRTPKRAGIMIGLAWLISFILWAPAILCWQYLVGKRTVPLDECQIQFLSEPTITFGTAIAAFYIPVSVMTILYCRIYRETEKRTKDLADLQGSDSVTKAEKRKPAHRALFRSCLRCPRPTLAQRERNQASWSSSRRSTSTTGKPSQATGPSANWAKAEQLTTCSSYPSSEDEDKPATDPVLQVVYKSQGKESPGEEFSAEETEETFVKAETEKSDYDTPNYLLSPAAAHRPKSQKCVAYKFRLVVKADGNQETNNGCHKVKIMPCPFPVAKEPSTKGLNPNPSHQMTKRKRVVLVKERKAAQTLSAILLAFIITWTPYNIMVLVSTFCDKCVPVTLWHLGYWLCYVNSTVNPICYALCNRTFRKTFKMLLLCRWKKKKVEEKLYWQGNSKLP

[36] = biological target: Histamine H2 receptor (Homo sapiens) (UniProt P25021); test: Inhibition of human histamine H2 receptor at 10 uM relative to control
Histamine H2 receptor (Homo sapiens), sequence (P25021 whole entry): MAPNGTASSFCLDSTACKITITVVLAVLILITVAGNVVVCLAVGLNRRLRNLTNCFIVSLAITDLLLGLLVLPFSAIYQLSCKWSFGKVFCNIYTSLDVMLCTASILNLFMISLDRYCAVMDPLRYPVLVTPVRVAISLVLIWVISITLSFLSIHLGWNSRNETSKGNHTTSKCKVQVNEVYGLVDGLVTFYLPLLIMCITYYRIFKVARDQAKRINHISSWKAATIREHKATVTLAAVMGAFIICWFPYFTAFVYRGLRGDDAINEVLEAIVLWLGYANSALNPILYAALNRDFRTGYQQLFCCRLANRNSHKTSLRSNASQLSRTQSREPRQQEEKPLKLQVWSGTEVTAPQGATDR

For `COc1ccc2c(N[C@@H](C)Cc3cc(C)[nH]n3)ncnc2c1OC`, the inhibition (Homo sapiens [1]) was < 50%, the inhibition (Mus musculus) was < 50% and the inhibition (Rattus norvegicus [2]) was < 50%. For the same compound, the inhibition [3] was < 50%, the IC50 [4] was 15.5 µM and the Ratio IC50 (Homo sapiens [5]) was 3170. The inhibition [6] was < 50%, the concentration at 1 h [7] was 16 nM and the inhibition [8] was < 50%. For the same compound, the inhibition at 10 µM (CYP2C19) was < 50%, the “Cp(f)” value [9] was 171 nM and the inhibition [10] was < 50%. For the same compound, the inhibition (Homo sapiens [11]) was < 50%, the inhibition [12] was < 50% and the Ratio IC50 (Homo sapiens [13]) was 4.6. For the same compound, the Ratio IC50 (Homo sapiens [14]) was > 22000, the inhibition [15] was < 50% and the inhibition [16] was < 50%. The Ratio IC50 [17] was > 3380, the inhibition [18] was < 50% and the inhibition (Homo sapiens [19]) was < 50%. The inhibition [20] was < 50%, the inhibition (Rattus norvegicus [21]) was < 50% and the inhibition [22] was < 50%. For the same compound, the inhibition [23] was < 50%, the inhibition (Homo sapiens [24]) was < 50% and the Ratio [25] was 0.05. The inhibition [26] was < 50%, the Ratio IC50 [27] was > 15600 and the Drug uptake [28] was “Bld”. The Ratio [29] was 0.2, the inhibition [30] was < 50% and the IC50 [31] was 54.3 µM. The inhibition [32] was < 50%, the inhibition [33] was < 50% and the “Cp(f)” value [34] was 40 nM. The inhibition [35] was < 50% and the inhibition [36] was < 50%.
